The source made the active and inactive calls. The calls are words filed in the database; no cut-off is given here.
Assays:
[1] = molecular target: T1, Phosphatidylinositol 3-kinase catalytic subunit type 3 (Homo sapiens, UniProt Q8NEB9); assay: Inhibition of GST-tagged recombinant human full length VPS34 expressed in baculovirus upto 20 uM preincubated for 15 mins followed by addition of cold ATP/gamma32P-ATP measured after 1 hr in presence of MnCl2
How it was run: (§1)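 Radiometric membrane-capture assay, 10 nM purchased vps34, 15 min preincubation with inhibitor, then 1 h reaction. Final: 50 mM HEPES pH 7.5, 0.1% CHAPS, 2mM MnCl2, 1 mM EGTA, 2 mM DTT, 100 µM PI in PI:DOPS:DOPC, 500 ng/µL BSA, 2% DMSO, 10 µM ATP, 2.5 uCi γ32P-ATP; spots washed, phosphorimaged.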

[2] = molecular target: Phosphatidylinositol 4,5-bisphosphate 3-kinase catalytic subunit beta isoform (Homo sapiens) (UniProt P42338); assay: Inhibition of N-terminal histidine-tagged recombinant human full length PI3Kbeta expressed in baculovirus infected Sf9 insect cells upto 20 uM preincubated for 15 mins followed by addition of cold ATP/gamma32P-ATP measured after 15 mins
How it was run: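 PI3Kβ 0.6 nM final; inhibitor preincubated 15 min, reaction 15 min. Final: 50 mM HEPES pH 7.5, 100 mM NaCl, 0.03% CHAPS, 10 mM MgCl2, 1 mM EGTA, 2 mM DTT, 80 µM PIP2 (PIP2:DOPS:DOPC), 500 ng/µL BSA, 2% DMSO, 10 µM ATP, 2 uCi γ32P-ATP; membrane capture, phosphorimaging.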

[3] = molecular target: Phosphatidylinositol 4-kinase type 2-beta (Homo sapiens) (UniProt Q8TCG2); assay: Inhibition of flag-tagged recombinant PI4K2beta (unknown origin) transfected in HEK293T cells upto 20 uM preincubated for 15 mins followed by addition of cold ATP/gamma32P-ATP measured after 25 mins; format: cell-based; settings: HEK-293T
How it was run: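 Enzymes cloned from DNASU plasmids, FLAG-tagged, transfected into HEK293T and FLAG-immunoprecipitated, eluted with FLAG peptide. 15 min inhibitor preincubation, 25 min reaction in 20 mM Bis-Tris propane pH 7.5, 10 mM MgCl2, 0.075 mM Triton X-100, 0.5 mM EGTA, 1 mM DTT, 100 µM PI, 500 ng/µL BSA, 2% DMSO, 10 µM ATP, 2 uCi γ32P-ATP; phosphorimaging.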

[4] = molecular target: T1, Phosphatidylinositol 3-kinase catalytic subunit type 3; assay: Inhibition of GST-tagged recombinant human full length VPS34 expressed in baculovirus preincubated for 15 mins followed by addition of cold ATP/gamma32P-ATP measured after 1 hr in presence of MnCl2; how it was run: as §1
[5] = molecular target: T2, Phosphatidylinositol 4,5-bisphosphate 3-kinase catalytic subunit delta isoform (Homo sapiens, UniProt O00329); assay: Inhibition of histidine-tagged recombinant human full length PI3Kdelta expressed in baculovirus preincubated for 15 mins followed by addition of cold ATP/gamma32P-ATP measured after 20 mins in presence of MgCl2
T2 sequence (O00329 whole entry): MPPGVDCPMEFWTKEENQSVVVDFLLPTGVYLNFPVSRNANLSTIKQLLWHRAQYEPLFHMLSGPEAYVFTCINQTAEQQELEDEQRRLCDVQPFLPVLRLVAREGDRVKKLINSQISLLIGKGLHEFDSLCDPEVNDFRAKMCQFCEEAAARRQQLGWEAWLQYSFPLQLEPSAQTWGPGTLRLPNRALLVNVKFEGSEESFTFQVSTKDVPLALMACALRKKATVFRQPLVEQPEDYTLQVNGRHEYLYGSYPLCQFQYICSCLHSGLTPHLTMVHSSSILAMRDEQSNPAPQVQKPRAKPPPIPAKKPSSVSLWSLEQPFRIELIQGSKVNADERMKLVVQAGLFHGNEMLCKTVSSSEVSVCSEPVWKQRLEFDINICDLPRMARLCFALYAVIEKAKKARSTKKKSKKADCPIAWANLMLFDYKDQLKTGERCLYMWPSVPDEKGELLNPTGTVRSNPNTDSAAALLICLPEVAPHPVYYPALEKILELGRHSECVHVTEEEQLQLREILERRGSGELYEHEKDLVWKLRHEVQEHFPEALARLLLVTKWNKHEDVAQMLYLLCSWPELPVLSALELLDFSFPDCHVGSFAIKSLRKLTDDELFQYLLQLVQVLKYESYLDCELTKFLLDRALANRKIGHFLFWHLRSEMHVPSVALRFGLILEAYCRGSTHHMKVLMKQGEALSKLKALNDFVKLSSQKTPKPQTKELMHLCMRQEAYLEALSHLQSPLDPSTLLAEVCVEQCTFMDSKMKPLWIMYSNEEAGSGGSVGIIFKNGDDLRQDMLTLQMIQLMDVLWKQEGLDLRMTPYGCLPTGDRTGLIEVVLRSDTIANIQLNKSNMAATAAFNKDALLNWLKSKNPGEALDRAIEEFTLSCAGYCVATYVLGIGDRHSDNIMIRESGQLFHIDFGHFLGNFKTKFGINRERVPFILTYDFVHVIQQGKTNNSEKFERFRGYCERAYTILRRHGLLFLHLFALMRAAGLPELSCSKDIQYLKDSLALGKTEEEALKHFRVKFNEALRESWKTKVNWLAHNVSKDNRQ
How it was run: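 Final: 50 mM HEPES pH 7.5, 100 mM NaCl, 0.03% CHAPS, 10 mM MgCl2, 1 mM EGTA, 2 mM DTT, 80 µM PIP2 (PIP2:DOPS:DOPC), 500 ng/µL BSA, 2% DMSO, 10 µM ATP, 2.5 uCi γ32P-ATP. Nitrocellulose capture, phosphorimaging.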

[6] = Inhibition of GST-tagged recombinant human full length PI4K3beta expressed in insect cells preincubated for 15 mins followed by addition of cold ATP/gamma32P-ATP measured after 30 mins in presence of MgCl2
How it was run: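 Membrane-capture radiometric assay. Purchased enzyme, final 2.5 nM. Enzyme preincubated 15 min with inhibitor (diluted in 10% DMSO), then 30 min reaction. Final: 20 mM Bis-Tris propane pH 7.5, 10 mM MgCl2, 0.075 mM Triton X-100, 0.5 mM EGTA, 1 mM DTT, 100 µM PI in PI:DOPS:DOPC, 500 ng/µL BSA, 2% DMSO, 10 µM ATP, 1 uCi γ32P-ATP. Product spotted on nitrocellulose, washed in 1M NaCl/1% phosphoric acid, phosphorimaged.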

[7] = Cytotoxicity against human Huh7.5 cells after 3 days by presto blue assay; format: cell-based, Huh-7
How it was run: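 Huh7.5 cells stably infected with J6/JFH1-GLuc, kept in DMEM/10% FBS, glutamine, NEAA, pen/strep at 37 °C, 5% CO2. 10,000 cells/well; serially diluted compound added 1 h after plating; 3-day incubation. Replication read as Gaussia luciferase activity in supernatant; viability by Presto Blue.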

T1 sequence (Q8NEB9 whole entry): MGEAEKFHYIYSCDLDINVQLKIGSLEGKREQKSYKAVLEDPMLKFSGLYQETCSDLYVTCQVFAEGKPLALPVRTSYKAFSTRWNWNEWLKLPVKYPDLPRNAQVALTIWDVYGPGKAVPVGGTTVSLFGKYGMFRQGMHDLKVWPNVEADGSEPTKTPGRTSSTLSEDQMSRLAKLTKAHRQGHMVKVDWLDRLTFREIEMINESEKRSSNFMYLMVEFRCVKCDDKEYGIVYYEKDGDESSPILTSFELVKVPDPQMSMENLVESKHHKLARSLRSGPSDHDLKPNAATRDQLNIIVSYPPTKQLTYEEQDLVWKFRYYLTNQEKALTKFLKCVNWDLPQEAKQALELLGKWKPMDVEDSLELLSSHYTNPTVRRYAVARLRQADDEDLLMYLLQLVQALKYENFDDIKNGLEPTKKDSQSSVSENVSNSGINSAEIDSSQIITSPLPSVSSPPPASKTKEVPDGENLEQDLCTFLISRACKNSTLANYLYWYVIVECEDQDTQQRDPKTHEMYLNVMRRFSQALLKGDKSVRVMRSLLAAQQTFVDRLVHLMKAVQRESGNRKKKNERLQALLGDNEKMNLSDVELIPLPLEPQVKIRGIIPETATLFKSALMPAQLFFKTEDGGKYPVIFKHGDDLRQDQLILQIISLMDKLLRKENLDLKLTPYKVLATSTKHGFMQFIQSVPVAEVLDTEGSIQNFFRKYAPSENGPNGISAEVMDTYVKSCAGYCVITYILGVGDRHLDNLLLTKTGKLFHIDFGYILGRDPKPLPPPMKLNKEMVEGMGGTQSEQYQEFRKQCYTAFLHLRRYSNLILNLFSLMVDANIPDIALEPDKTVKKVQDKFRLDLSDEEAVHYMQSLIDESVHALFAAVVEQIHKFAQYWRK
Chain of Phosphatidylinositol 4,5-bisphosphate 3-kinase catalytic subunit beta isoform (Homo sapiens) (P42338 whole entry, looked up, canonical isoform): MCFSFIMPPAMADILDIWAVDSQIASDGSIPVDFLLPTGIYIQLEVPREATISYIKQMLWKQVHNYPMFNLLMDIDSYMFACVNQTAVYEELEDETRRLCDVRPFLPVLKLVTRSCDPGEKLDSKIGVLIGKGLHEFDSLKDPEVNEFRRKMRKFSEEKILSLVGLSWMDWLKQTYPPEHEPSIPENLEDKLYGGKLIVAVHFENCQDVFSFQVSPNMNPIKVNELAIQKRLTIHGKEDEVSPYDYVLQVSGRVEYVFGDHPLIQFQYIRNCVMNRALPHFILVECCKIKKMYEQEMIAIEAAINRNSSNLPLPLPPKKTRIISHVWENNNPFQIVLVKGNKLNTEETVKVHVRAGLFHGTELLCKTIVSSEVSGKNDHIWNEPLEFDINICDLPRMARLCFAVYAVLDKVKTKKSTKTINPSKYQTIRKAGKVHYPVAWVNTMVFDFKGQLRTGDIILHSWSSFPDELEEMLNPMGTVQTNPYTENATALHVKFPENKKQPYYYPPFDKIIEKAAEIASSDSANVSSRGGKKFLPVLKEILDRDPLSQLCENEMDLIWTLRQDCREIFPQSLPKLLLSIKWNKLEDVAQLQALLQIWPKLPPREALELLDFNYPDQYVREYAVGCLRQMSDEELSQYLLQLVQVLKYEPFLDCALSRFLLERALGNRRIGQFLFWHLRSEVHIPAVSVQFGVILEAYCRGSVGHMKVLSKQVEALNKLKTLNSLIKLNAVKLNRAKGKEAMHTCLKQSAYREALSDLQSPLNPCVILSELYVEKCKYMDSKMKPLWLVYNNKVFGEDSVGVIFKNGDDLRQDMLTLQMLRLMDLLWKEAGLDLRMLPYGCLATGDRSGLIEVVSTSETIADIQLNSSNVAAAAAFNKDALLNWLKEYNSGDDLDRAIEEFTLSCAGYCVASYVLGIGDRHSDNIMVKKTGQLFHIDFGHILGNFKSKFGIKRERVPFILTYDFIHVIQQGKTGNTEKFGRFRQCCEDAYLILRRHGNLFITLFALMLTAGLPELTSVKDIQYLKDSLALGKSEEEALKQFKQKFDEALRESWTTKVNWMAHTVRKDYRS
Chain of Phosphatidylinositol 4-kinase type 2-beta (Homo sapiens) (Q8TCG2 whole entry): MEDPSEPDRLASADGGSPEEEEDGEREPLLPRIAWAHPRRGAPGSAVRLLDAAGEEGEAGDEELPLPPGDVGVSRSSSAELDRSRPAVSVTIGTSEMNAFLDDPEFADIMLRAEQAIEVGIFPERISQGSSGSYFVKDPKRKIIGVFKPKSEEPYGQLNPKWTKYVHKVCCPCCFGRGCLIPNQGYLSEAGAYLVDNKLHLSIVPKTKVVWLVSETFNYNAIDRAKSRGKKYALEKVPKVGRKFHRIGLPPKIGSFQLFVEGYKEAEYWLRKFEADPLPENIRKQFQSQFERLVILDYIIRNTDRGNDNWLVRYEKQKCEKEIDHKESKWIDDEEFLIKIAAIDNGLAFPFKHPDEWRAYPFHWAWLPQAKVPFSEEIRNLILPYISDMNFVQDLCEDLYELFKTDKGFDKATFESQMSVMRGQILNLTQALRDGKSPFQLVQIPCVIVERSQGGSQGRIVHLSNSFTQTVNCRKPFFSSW

SMILES | inhibition [1] | inhibition [2] [%] | inhibition [3] [%] | IC50 [4] [nM] | IC50 [5] [nM] | IC50 [6] [nM] | CC50 at 72 h [7] [nM]
COc1ccc(-c2sc(NC(=O)C(C)(C)C)nc2C)cc1S(=O)(=O)Nc1ccc(O)cc1 | inactive | < 20 | < 20 | > 20000 | 720 | 3.6 | 32000
COc1ccc(-c2sc(NC(=O)C3CCCC3)nc2C)cc1S(=O)(=O)Nc1ccc(O)cc1 | inactive | < 50 | < 50 | > 20000 | 152 | 7 | 14000

— ChEMBL document CHEMBL3784974, “Design and Structural Characterization of Potent and Selective Inhibitors of Phosphatidylinositol 4 Kinase IIIβ” (J Med Chem, 2016)
